Here are results for 2 compounds from ChEMBL document CHEMBL4007396, “New diphenylmethane derivatives as peroxisome proliferator-activated receptor alpha/gamma dual agonists endowed with anti-proliferative effects and mitochondrial activity” (Eur J Med Chem, 2017).

The source made the active and inactive calls. No cut-off for these calls is given here.

The target of experiment [1] is T1, Bile acid receptor (Homo sapiens) (UniProt Q96RI1).
T1 sequence (whole entry): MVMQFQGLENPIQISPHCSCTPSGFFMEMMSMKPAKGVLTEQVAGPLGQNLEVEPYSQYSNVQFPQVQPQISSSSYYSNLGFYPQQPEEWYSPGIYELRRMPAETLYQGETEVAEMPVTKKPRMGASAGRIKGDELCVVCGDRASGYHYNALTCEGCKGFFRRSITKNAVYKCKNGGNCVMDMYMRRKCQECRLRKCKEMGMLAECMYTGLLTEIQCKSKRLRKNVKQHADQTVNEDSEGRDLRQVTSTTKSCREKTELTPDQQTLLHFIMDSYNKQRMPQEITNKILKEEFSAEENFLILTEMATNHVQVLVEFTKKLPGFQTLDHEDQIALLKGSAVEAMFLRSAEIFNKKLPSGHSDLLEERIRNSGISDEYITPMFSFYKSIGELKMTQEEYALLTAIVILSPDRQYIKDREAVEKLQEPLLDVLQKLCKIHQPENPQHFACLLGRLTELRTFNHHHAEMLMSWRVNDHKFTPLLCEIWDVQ
The experiment is described as follows: Agonist activity at GAL4-fused human FXR LBD expressed in human HepG2 cells up to 2 uM after 20 hrs by luciferase reporter gene assay. Type of experiment: cell-based. In outline: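 HepG2 in MEM/10% FBS, calcium-phosphate co-transfection 24 h after seeding with GAL4-FXR-LBD (30 ng), pGAL5TKpGL3 luciferase reporter (100 ng) and pCMVβgal (250 ng); 4 h later, 20 h ligand exposure in triplicate. Luciferase normalized to β-galactosidase (ONPG); efficacy as % of maximal fold induction of chenodeoxycholic acid reference; tested up to 2 μM.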

Experiment [2] deals with T2, Peroxisome proliferator-activated receptor alpha (Homo sapiens, UniProt Q07869).
T2 sequence (Q07869 whole entry): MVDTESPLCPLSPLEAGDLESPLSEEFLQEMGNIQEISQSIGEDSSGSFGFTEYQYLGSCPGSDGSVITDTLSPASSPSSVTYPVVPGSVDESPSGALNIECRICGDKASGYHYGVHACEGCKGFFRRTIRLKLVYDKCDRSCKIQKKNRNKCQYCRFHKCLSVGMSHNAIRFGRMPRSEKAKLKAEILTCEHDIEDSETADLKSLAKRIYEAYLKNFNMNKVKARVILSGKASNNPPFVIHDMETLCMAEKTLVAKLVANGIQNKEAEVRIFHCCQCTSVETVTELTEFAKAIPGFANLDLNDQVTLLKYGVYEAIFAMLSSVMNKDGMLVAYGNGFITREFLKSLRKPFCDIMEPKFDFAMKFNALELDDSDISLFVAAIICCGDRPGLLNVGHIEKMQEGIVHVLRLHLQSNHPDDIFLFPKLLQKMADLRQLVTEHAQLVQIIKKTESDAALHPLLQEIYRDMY
Briefly: Binding affinity to PPARalpha (unknown origin) assessed as thermodynamic dissociation constant by SPR assay. To be noted: read-out: Kd. (In general: In SPR one partner is held on a chip, and binding of the other changes the refractive index at the surface.)

Experiment [3] addresses T3, Peroxisome proliferator-activated receptor gamma (Homo sapiens, UniProt P37231).
T3 sequence (P37231 whole entry): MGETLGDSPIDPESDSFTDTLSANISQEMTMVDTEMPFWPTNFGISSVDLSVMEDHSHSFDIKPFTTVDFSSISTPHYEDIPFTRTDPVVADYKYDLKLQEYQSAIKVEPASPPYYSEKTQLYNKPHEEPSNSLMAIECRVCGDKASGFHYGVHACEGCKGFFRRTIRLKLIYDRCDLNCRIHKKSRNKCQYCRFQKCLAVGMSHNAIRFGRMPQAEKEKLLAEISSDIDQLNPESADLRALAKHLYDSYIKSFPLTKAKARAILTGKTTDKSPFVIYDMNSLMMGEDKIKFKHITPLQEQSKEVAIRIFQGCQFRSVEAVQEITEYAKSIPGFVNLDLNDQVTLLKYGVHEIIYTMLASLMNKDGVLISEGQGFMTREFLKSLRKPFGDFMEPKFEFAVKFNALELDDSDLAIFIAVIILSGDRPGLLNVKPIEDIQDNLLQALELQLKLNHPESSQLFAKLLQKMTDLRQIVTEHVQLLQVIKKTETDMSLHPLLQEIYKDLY
The experiment is described as follows: Transactivation of GAL4-fused human PPARgamma LBD expressed in human HepG2 cells after 20 hrs by luciferase reporter gene assay. Type of experiment: cell-based. (In general: A reporter such as luciferase makes a cellular process visible.)

The target in experiment [4] is T4, Peroxisome proliferator-activated receptor alpha (Homo sapiens) (UniProt Q07869).
T4 sequence (whole entry): T2 sequence (Q07869 whole entry)
Briefly: Agonist activity at PPARalpha in human HepG2 cells assessed as increase in CPT1 mRNA level at 1 uM after 24 hrs by RT-PCR method. The experiment is classed as cell-based. The gist of the method: (§1)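 Serum-free HepG2 exposed 24 h to 1 μM test agent (Wy-14,643 reference at 50 μM). RNA extracted from 1x10⁶ cells; TaqMan real-time RT-PCR for CAC, CPT1 or PPARα, normalized to β-actin. Mean ± SD of three independent duplicate experiments; one-way ANOVA with Bonferroni test.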

The target of experiment [5] is T4, Peroxisome proliferator-activated receptor alpha (Homo sapiens). The experiment is described as follows: Agonist activity at PPARalpha in human HepG2 cells assessed as increase in CAC mRNA level at 1 uM after 24 hrs by RT-PCR method. The experiment is classed as cell-based. In outline:
as §1

Experiment [6] shares this target. Briefly: Agonist activity at PPARalpha in human HepG2 cells assessed as increase in CAC protein expression level at 1 uM after 48 hrs by Western blot method. The experiment is classed as cell-based. In outline:
(§2)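 HepG2 serum-depleted 24 h, then treated 48 h with 1 μM compound (Wy-14,643 at 50 μM as reference). Nitrocellulose immunoblots probed for CAC, CPT1 or PPARα with β-actin loading control, chemiluminescent detection; band densitometry expressed as fold change versus untreated cells; three independent experiments.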
(A western blot detects proteins with antibodies after separation by electrophoresis.)

Experiment [7] shares this target. Briefly: Agonist activity at PPARalpha in human HepG2 cells assessed as increase in CPT1 protein expression level at 1 uM after 48 hrs by Western blot method. The experiment is classed as cell-based. In outline: as §2
In experiment [8] the target is T2, Peroxisome proliferator-activated receptor alpha. The experiment is described as follows: Binding affinity to PPARalpha (unknown origin) assessed as kinetic dissociation constant by SPR assay.
In experiment [9] the target is T5, Peroxisome proliferator-activated receptor delta (Homo sapiens, UniProt Q03181).
T5 sequence (Q03181 whole entry): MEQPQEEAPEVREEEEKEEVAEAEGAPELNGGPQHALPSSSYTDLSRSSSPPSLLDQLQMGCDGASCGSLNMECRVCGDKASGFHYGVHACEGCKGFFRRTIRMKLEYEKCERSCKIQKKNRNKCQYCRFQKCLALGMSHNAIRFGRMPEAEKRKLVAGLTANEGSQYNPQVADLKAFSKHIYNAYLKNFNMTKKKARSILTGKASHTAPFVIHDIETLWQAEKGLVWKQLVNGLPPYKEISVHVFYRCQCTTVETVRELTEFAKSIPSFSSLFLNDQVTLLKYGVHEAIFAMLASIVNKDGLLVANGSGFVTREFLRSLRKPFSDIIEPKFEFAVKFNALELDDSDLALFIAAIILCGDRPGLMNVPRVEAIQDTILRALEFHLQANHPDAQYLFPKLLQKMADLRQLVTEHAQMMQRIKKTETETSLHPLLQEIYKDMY
Briefly: Binding affinity to PPARdelta (unknown origin) assessed as kinetic dissociation constant by SPR assay.

As for `C[C@@H](Oc1ccc(Cc2ccc(OCc3coc(-c4ccccc4)n3)cc2)cc1)C(=O)O`, the outcome in experiment [1] was inactive. Also, the figures for the Kd in [2], in [8] and in experiment [9] were 0.86 nM, 0.025 s⁻¹ and “Not Active”, respectively. Besides, the EC50 in experiment [3] is 280 nM. The outcome in [4], in experiment [5], in experiment [6] and in [7] was Active.

Consider `C[C@H](Oc1ccc(Cc2ccc(OCc3coc(-c4ccccc4)n3)cc2)cc1)C(=O)O`, for which the result in experiment [1] was inactive. Besides, the results for the Kd in [2], in [8] and in [9] were 0.75 nM, 0.016 s⁻¹ and “Not Active”, respectively. The same compound returned an EC50 in experiment [3] of 300 nM. Besides, the outcome in [4], in [5], in experiment [6] and in [7] was Active.

For orientation: EC50 means the concentration that produces a half-maximal response. A higher EC50 goes with weaker potency.
